In data set [1] the test system is Mycobacterium tuberculosis. Put plainly: Bactericidal activity against Mycobacterium tuberculosis in pulmonary tuberculosis patient assessed as reduction in sputum bacterial count at 400 […], po once daily measured after 1 day. The format is functional. The essentials: (§1)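 Hospitalized treatment-naïve smear-positive patients took oral doses once daily, observed, after breakfast. Sputum was pooled over 16 h overnight at baseline, after each of the 7 dosing days, and on the night after the first standard-therapy dose. Sputum was stirred, digested with dithiothreitol for 20 min at room temperature, and diluted 10-fold. Dilutions were plated in quadruplicate on selective 7H11 agar and counted after 3-4 weeks at 37°C at 20-200 colonies. The read-out was change in log10 CFU/ml from baseline, with a count of 0 set to log 0.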

Data set [2] concerns Homo sapiens. As to the kind of experiment: Toxicity in pulmonary tuberculosis patient assessed as hemoptysis at 100 […], po once daily. On the set-up: dose 100 mg/kg, route oral. The note with it: in vivo. The format is organism-based.
For data set [3], the system named is Homo sapiens. As to the kind of experiment: Toxicity in pulmonary tuberculosis patient assessed as rash at 100 […], po once daily. Format: organism-based. On the set-up: dose 100 mg/kg, route oral. The note with it: in vivo.
The nature of data set [4]: Tmax in pulmonary tuberculosis patient at 100 […], po once daily for 7 days by liquid chromatography-MS/MS analysis. The format is ADME, organism-based. On the set-up: dose 100 mg/kg, route oral. To be noted: human, in vivo. An outline of the steps: (§2)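 Treatment-naïve smear-positive pulmonary TB patients, hospitalized; 7-day oral once-daily monotherapy, directly observed, within 30 min after breakfast. Heparinized plasma taken predose and 1, 2, 3, 4, 5, 6, 8, 12 and 24 h postdose on day 7, plus predose on days 5 and 6. Parent drug and N-monodesmethyl metabolite measured by validated LC-MS/MS. Noncompartmental parameters; AUC0-24 by linear trapezoidal rule.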

Data set [5] deals with Mycobacterium tuberculosis. As to the kind of experiment: Bactericidal activity against Mycobacterium tuberculosis in pulmonary tuberculosis patient assessed as reduction in sputum bacterial count at 400 mg/kg, po once daily measured on day 8 after starting standard TB therapy. The format is functional. An outline of the steps:
as §1

The test system of data set [6] is Homo sapiens. Put plainly: Cardiotoxicity in pulmonary tuberculosis patient assessed as increase in QT interval at 100 […], po once daily for 7 days. Format: toxicity, organism-based. On the set-up: dose 100 mg/kg, route oral. The note with it: in vivo, 168 h.
In data set [7] the test system is Mycobacterium tuberculosis. As to the kind of experiment: Bactericidal activity against Mycobacterium tuberculosis in pulmonary tuberculosis patient assessed as reduction in sputum bacterial count at 25 mg/kg, po once daily measured after 7 days. The format is functional. An outline of the steps:
as §1

The nature of data set [8]: AUC (0 to 24 hrs) in pulmonary tuberculosis patient at 400 mg/kg, po once daily for 7 days by liquid chromatography-MS/MS analysis. The format is ADME, organism-based. On the set-up: time < 24 hr, dose 400 mg/kg, route oral. The note with it: human, plasma. An outline of the steps:
(§3)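 Treatment-naïve, sputum smear-positive patients, hospitalized, took the drug orally once daily under direct observation within 30 min after breakfast. On day 7, heparinized plasma was drawn predose and at 1, 2, 3, 4, 5, 6, 8, 12 and 24 h for parent drug and M2 metabolite. Levels were measured by validated LC-MS/MS, and AUC0-24 was calculated noncompartmentally by the linear trapezoidal rule.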

The test system of data set [9] is Mycobacterium tuberculosis. Put plainly: Bactericidal activity against Mycobacterium tuberculosis in pulmonary tuberculosis patient assessed as reduction in sputum bacterial count at 25 […], po once daily measured after 2 days. The format is functional. The essentials: as §1
Data set [10] relates to Homo sapiens. Put plainly: Steady-state plasma concentration in pulmonary tuberculosis patient at 100 […], po once daily for 7 days by liquid chromatography-MS/MS analysis. To be noted: in vivo, 168 h. Format: ADME, organism-based. On the set-up: dose 100 mg/kg, route oral. An outline of the steps:
as §2

For data set [11], the system named is Homo sapiens. As to the kind of experiment: Toxicity in pulmonary tuberculosis patient assessed as hemoptysis at 400 mg/kg, po once daily. Format: organism-based. On the set-up: dose 400 mg/kg, route oral. To be noted: in vivo.
Data set [12] relates to Homo sapiens. As to the kind of experiment: Toxicity in pulmonary tuberculosis patient assessed as somnolence at 400 mg/kg, po once daily for 7 days. On the set-up: dose 400 mg/kg, route oral. Format: organism-based. The note with it: in vivo, 168 h.
The nature of data set [13]: Tmax in pulmonary tuberculosis patient at 400 mg/kg, po once daily for 7 days by liquid chromatography-MS/MS analysis. Format: ADME, organism-based. On the set-up: dose 400 mg/kg, route oral. The note with it: human, in vivo. The essentials: as §2
The subject of data set [14] is Mycobacterium tuberculosis. As to the kind of experiment: Bactericidal activity against Mycobacterium tuberculosis in pulmonary tuberculosis patient assessed as reduction in sputum bacterial count at 100 […], po once daily measured after 7 days. The format is functional. An outline of the steps:
as §1

The nature of data set [15]: Cmax in pulmonary tuberculosis patient at 400 mg/kg, po once daily for 7 days by liquid chromatography-MS/MS analysis. The format is ADME, organism-based. On the set-up: dose 400 mg/kg, route oral. To be noted: human, in vivo. The essentials:
as §2

Data set [16] has as its system Mycobacterium tuberculosis. Put plainly: Bactericidal activity against Mycobacterium tuberculosis in pulmonary tuberculosis patient assessed as reduction in sputum bacterial count at 400 mg/kg, po once daily measured after 7 days. The format is functional. The essentials: as §1
The test system of data set [17] is Mycobacterium tuberculosis. Put plainly: Bactericidal activity against Mycobacterium tuberculosis in pulmonary tuberculosis patient assessed as reduction in sputum bacterial count at 25 mg/kg, po once daily measured after 6 days. The format is functional. The essentials: as §1
Data set [18] has as its system Mycobacterium tuberculosis. As to the kind of experiment: Bactericidal activity against Mycobacterium tuberculosis in pulmonary tuberculosis patient assessed as reduction in sputum bacterial count at 400 mg/kg, po once daily measured after 4 days. Format: functional. The essentials: as §1
Data set [19] relates to Mycobacterium tuberculosis. Put plainly: Bactericidal activity against Mycobacterium tuberculosis in pulmonary tuberculosis patient assessed as reduction in sputum bacterial count at 100 […], po once daily measured after 5 days. The format is functional. The essentials:
as §1

Data set [20] can be described thus: Drug uptake in pulmonary tuberculosis patient at 400 mg/kg, po once daily for 7 days by liquid chromatography-MS/MS analysis. Format: ADME, organism-based. On the set-up: dose 400 mg/kg, route oral. To be noted: human, in vivo, read-out: Drug uptake. An outline of the steps: as §2
Data set [21] concerns Mycobacterium tuberculosis. As to the kind of experiment: Bactericidal activity against Mycobacterium tuberculosis in pulmonary tuberculosis patient assessed as reduction in sputum bacterial count at 100 […], po once daily measured after 6 days. Format: functional. An outline of the steps:
as §1

The nature of data set [22]: AUC (0 to 24 hrs) in pulmonary tuberculosis patient at 25 mg/kg, po once daily for 7 days by liquid chromatography-MS/MS analysis. Format: ADME, organism-based. On the set-up: time < 24 hr, dose 25 mg/kg, route oral. To be noted: human, plasma. The essentials: as §3
Data set [23] relates to Homo sapiens. As to the kind of experiment: Cardiotoxicity in pulmonary tuberculosis patient assessed as increase in QT interval at 400 mg/kg, po once daily for 7 days. The format is toxicity, organism-based. On the set-up: dose 400 mg/kg, route oral. To be noted: in vivo, 168 h.
Data set [24] concerns Mycobacterium tuberculosis. Put plainly: Bactericidal activity against Mycobacterium tuberculosis in pulmonary tuberculosis patient assessed as reduction in sputum bacterial count at 400 mg/kg, po once daily measured after 3 days. The format is functional. The essentials: as §1

Molecules are shown by their SMILES.

One may read the Tmax as the time from dosing to the highest level. One may read the AUC as the area under the concentration-time curve, a measure of exposure. A higher AUC goes with high exposure. The term Cmax denotes the maximum level reached in the sampled fluid or tissue.

Take `COc1nc2ccc(Br)cc2cc1[C@@H](c1ccccc1)[C@@](O)(CCN(C)C)c1cccc2ccccc12` [BEDAQUILINE]: the log10CFU/ml in data set [1] is -0.07; in data set [5], -1.14; in data set [7] it was -0.04; in data set [9], 0.02; in data set [14] it was -0.26; in data set [16], -0.77. Moreover, the log10CFU/ml in data set [17] is -0.06; in [18], -0.22; in data set [19], -0.13; in data set [21] it was -0.09; in [24] it was -0.31. The Activity is 6.3% in the data set with Homo sapiens [2], 7% in the data set on Homo sapiens [3], 21.4% with Homo sapiens [11] and 7% in the data set on Homo sapiens [12]. The Tmax in data set [4] and in data set [13] was 4 h in each case. Also, the Time in the data set with Homo sapiens [6] is given as 7.1 ms; with Homo sapiens [23] it was 18.8 ms. Moreover, the AUC at 24 h in data set [8] was found to be 64800 ng·h/mL; in [22] it was 3970 ng·h/mL. In addition, the Css with Homo sapiens [10] was found to be 667.7 ng/mL. This compound returned a Cmax in [15] of 5500 ng/mL. Moreover, the concentration at 168 h in [20] is 1530 ng/mL.

The values above are taken from ChEMBL document CHEMBL1275461, “Early bactericidal activity and pharmacokinetics of the diarylquinoline TMC207 in treatment of pulmonary tuberculosis” (Antimicrob Agents Chemother, 2008).
